What was measured:
[1] = Ratio of drug level in brain to plasma in Sprague-Dawley rat at 5 mg/kg, sc after 1 hr; assay type: ADME, organism-based; parameters: dose 5 mg/kg, route subcutaneous; settings: brain and plasma, read-out: BPR
Outline: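 Male Sprague–Dawley rats (n = 3 per time point) received 5 mg/kg subcutaneously. Plasma (cardiac puncture after CO2 euthanasia), brain and CSF were collected at 0.5, 1, 2 and 4 h. Drug levels were measured by LC/MS/MS. Ratio is taken from the average brain and plasma concentrations at 1 h.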

MDR = assay: Permeability from apical to basolateral side of MDCK cells over expressing MDR; settings: dog, MDCK-MDR1

Compound	Kp at 1 h [1]	Papp (apical to basal) (MDR)
COc1ccccc1CCNc1cc(-c2ccncn2)cc(=O)n1C	0.35	
Cn1c(N2CCC(O)(c3ccccc3)CC2)cc(-c2ccncn2)cc1=O	0.96	
COc1ccccc1[C@H]1CN(c2cc(-c3ccncn3)cc(=O)n2C)CCO1	1.86	
Cc1cc(-c2cc(-c3ccccc3)nc(=O)[nH]2)ccc1O		13.9 ×10⁻⁶ cm/s

Source: ChEMBL document CHEMBL1681660, “6-amino-4-(pyrimidin-4-yl)pyridones: novel glycogen synthase kinase-3β inhibitors” (Bioorg Med Chem Lett, 2011)
